Assay results collected from several papers.
Compare with care: the assays were run in different laboratories. In brackets after ≈: the same amount, converted by molar mass.

COCC(=O)OCc1cc2[nH]c(=S)n(Cc3cccnc3)c(=O)c2cc1Cl — MIC90 (Mycobacterium tuberculosis; microbial growth; H37RV): 2.36 µM (≈ 0.958 µg/mL)
COc1ccc(-c2cc(C(F)(F)F)c3c(N)c(C(=O)N4CCCCC4)sc3n2)cc1 — IC50 (HepG2; cell growth or viability; 72 h): > 100 µM
CC(CNc1cc(-c2ccccn2)nc2nncn12)c1ccccc1 (stereo not drawn) — IC90 (Mycobacterium tuberculosis; microbial growth; H37RV): 35 µM
N=C(CC(O)c1cc2c(F)cc(F)cc2c2cc(C(F)(F)F)ccc12)NCc1ccc(F)cc1 (stereo not drawn) — IC50 (HepG2; cell growth or viability, neutral red; 24 h): 7.2 µM
CC(C)C(=O)OCc1cc2[nH]c(=S)n(Cc3cncc(C#N)c3)c(=O)c2cc1Cl — MIC90 (Mycobacterium tuberculosis; microbial growth; H37RV): 5.52 µM (≈ 2.37 µg/mL)
N=C(CC(O)c1cc2c(F)cc(F)cc2c2cc(C(F)(F)F)ccc12)NC1CC(F)(F)C1 (stereo not drawn) — IC50 (HepG2; cell growth or viability, neutral red; 24 h): 7.2 µM
NC(=O)c1cc2[nH]c(=S)n(Cc3cccnc3)c(=O)c2cc1Cl — MIC90 (Mycobacterium tuberculosis; microbial growth; H37RV): 7.1 µM (≈ 2.46 µg/mL)
CCc1ccc(CCNc2cc(-c3ccccn3)nc3nnc(C4CC4)n23)cc1 — MIC (Mycobacterium tuberculosis; microbial growth; H37RV): 50 µM (≈ 19.2 µg/mL)
N.N.[Cl][Pt][Cl] — IC50 (Ramos; cell growth or viability, ATP luminescence; 72 h): 2.76 µM
O=c1c2cc(Cl)ccc2[nH]c(=S)n1Cc1ccc(-c2cscn2)nc1 — MIC90 (Mycobacterium tuberculosis; microbial growth; H37RV): > 100 µM
COc1ccc(-c2cc(C(F)(F)F)c3c(N)c(C(=O)NCc4ccccc4)sc3n2)cc1 — IC50 (Mycobacterium tuberculosis; microbial growth; H37RV): > 100 µM
N#Cc1ccc(Cn2c(=S)[nH]c3ccc(Cl)cc3c2=O)cn1 — MIC90 (Mycobacterium tuberculosis; microbial growth; H37RV): > 100 µM
COc1ccc(-c2cc(C(F)(F)F)c3c(N)c(C(=O)NC45CC6CC(CC(C6)C4)C5)sc3n2)cc1 — IC50 (HepG2; cell growth or viability; 72 h): > 100 µM
O=c1c2cc(Cl)ccc2[nH]c(=S)n1Cc1ccc(-c2ccccc2)nc1 — MIC90 (Mycobacterium tuberculosis; microbial growth; H37RV): > 100 µM
N=C(CC(O)c1cc2c(F)cc(F)cc2c2cc(C(F)(F)F)ccc12)N1CCC(F)(F)CC1 (stereo not drawn) — IC50 (HepG2; cell growth or viability, neutral red; 24 h): 15.7 µM
FC(F)(F)Oc1ccc(CCNc2cc(-c3ccccn3)nc3nncn23)cc1 — MIC (Mycobacterium tuberculosis; microbial growth; H37RV): 4 µM (≈ 1.6 µg/mL)
COc1ccc(-c2cc(C(F)(F)F)c3c(N)c(C(=O)Nc4c(C)cccc4C)sc3n2)cc1 — IC50 (HepG2; cell growth or viability; 72 h): > 100 µM
NC(=S)c1cncc(Cn2c(=S)[nH]c3ccc(Cl)cc3c2=O)c1 — MIC90 (Mycobacterium tuberculosis; microbial growth; H37RV): > 100 µM
COC1CN(C(=O)c2sc3ncccc3c2N)C1 — IC50 (Mycobacterium tuberculosis; microbial growth; H37RV): > 100 µM
O=c1c2cc(Cl)c(CO)cc2[nH]c(=S)n1Cc1cncnc1 — MIC90 (Mycobacterium tuberculosis; microbial growth; H37RV): 3.23 µM (≈ 1.08 µg/mL)
Clc1ccc(CCNc2cc(-c3ccccn3)nc3cc(Br)nn23)cc1 — MIC (Mycobacterium tuberculosis; microbial growth; H37RV): 36 µM (≈ 15.4 µg/mL)
COc1ccc(-c2cc(C(F)(F)F)c3c(N)c(C(=O)NC4COC4)sc3n2)cc1 — IC50 (HepG2; cell growth or viability; 72 h): > 100 µM
O=C(Nc1ccc(Cl)cc1)Nc1cccc(-c2cn(Cc3ccc(Br)cc3)nn2)c1 — viability (Huh-7; cell growth or viability, CCK-8; 50 µM, 72 h): 13.1%
CCC(NC(=O)c1sc2nc(-c3ccc(OC)cc3)cc(C(F)(F)F)c2c1N)c1ccccc1 (stereo not drawn) — IC50 (HepG2; cell growth or viability; 72 h): > 100 µM
Cc1c(F)cccc1NC(=N)CC(O)c1cc2c(F)cc(F)cc2c2cc(C(F)(F)F)ccc12 (stereo not drawn) — IC50 (HepG2; cell growth or viability, neutral red; 24 h): 11.3 µM
Cc1cccc(NC(=O)c2sc3nc(-c4cccs4)cc(C(F)(F)F)c3c2N)c1C — IC50 (HepG2; cell growth or viability; 72 h): > 100 µM
Cc1ccc(CCNc2cc(-c3ccccn3)nc3cc(Br)nn23)cc1 — MIC (Mycobacterium tuberculosis; microbial growth; H37RV): 25 µM (≈ 10.2 µg/mL)
